Experimental data reported in ChEMBL document CHEMBL4602716, “Development of Selective Histone Deacetylase 6 (HDAC6) Degraders Recruiting Von Hippel-Lindau (VHL) E3 Ubiquitin Ligase” (ACS Med Chem Lett, 2020).
Calls of active or inactive are those of the source. No cut-off for these calls is given here.

What was measured:
Format in all cases: cell-based
[1] = molecular target: T1, von Hippel-Lindau disease tumor suppressor/Protein deacetylase HDAC6 (Homo sapiens, UniProt Q9UBN7+P40337); assay: Protac activity at VHL/HDAC6 in human MM1S cells assessed as HDAC6 degradation at 100 nM measured after 6 hrs by ELISA
Summary of the method: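 Linker-length screen. MM1S cells were treated with degraders at 100 nM for 6 h, and HDAC6 protein level was quantified by in-cell ELISA.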
Target sequence in this assay (P40337 whole entry, looked up): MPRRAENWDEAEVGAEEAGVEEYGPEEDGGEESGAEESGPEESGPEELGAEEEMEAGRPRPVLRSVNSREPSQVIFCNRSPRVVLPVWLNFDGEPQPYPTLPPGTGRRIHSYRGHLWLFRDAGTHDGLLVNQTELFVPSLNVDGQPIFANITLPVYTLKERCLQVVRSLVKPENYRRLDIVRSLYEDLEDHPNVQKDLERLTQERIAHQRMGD
Target sequence in this assay (Q9UBN7 whole entry, looked up): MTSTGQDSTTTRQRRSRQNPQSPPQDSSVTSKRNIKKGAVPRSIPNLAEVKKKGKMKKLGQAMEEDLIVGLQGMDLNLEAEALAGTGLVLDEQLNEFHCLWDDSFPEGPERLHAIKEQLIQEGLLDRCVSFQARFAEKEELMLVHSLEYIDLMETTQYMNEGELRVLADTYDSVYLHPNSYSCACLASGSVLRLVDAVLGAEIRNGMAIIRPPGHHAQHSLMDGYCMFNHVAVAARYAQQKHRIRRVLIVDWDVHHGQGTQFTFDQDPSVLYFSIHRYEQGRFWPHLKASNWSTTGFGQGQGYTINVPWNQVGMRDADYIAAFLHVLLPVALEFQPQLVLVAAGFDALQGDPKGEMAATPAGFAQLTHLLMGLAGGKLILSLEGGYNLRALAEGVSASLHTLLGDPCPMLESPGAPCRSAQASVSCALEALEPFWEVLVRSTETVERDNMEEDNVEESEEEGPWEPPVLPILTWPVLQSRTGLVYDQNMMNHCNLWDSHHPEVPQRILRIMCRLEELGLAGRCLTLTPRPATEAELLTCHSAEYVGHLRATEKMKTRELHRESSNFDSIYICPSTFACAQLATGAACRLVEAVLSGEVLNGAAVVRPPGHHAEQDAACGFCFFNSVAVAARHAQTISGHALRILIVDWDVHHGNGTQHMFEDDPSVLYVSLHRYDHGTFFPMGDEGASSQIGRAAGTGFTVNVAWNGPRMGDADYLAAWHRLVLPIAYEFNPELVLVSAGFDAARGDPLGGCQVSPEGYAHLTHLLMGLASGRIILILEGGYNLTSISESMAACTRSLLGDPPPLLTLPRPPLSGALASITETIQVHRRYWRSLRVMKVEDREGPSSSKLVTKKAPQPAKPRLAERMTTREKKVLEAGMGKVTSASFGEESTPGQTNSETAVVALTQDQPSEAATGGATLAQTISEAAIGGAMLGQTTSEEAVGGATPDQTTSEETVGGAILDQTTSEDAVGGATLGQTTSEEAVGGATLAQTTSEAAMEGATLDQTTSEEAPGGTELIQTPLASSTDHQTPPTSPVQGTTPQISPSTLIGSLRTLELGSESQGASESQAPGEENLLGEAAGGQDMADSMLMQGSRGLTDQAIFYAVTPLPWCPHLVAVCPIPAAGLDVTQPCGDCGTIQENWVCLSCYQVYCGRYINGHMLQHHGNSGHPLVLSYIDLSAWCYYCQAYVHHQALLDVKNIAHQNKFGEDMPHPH

[2] = molecular target: T1, von Hippel-Lindau disease tumor suppressor/Protein deacetylase HDAC6; assay: Protac activity at VHL/HDAC6 in human MM1S cells assessed as HDAC6 degradation at 100 nM measured after 6 hrs by Western blot analysis
Summary of the method: (§1)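 MM1S cells were treated with degraders at 100 nM for 6 h. Lysates were analysed by Western blot for HDAC6 and acetylated tubulin.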
Target sequence in this assay (P40337 whole entry, looked up): as the sequence (P40337 whole entry, looked up) above
Target sequence in this assay (Q9UBN7 whole entry, looked up): as the sequence (Q9UBN7 whole entry, looked up) above

[3] = molecular target: T1, von Hippel-Lindau disease tumor suppressor/Protein deacetylase HDAC6; assay: Protac activity at VHL/HDAC6 in human MM1S cells assessed as increase in tubulin acetylation at 100 nM measured after 6 hrs by Western blot analysis; summary of the method: as §1
Target sequence in this assay (P40337 whole entry, looked up): as the sequence (P40337 whole entry, looked up) above
Target sequence in this assay (Q9UBN7 whole entry, looked up): as the sequence (Q9UBN7 whole entry, looked up) above

[4] = molecular target: T1, von Hippel-Lindau disease tumor suppressor/Protein deacetylase HDAC6; assay: Protac activity at VHL/HDAC6 in human MM1S cells measured after 6 hrs by ELISA
Summary of the method: (§2)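 MM1S multiple myeloma cells exposed to degraders for 6 h. HDAC6 protein level was read by in-cell ELISA; dose-response ran from 1 nM to 3 μM. DC50 and Dmax were derived from the dose-response curve.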

[5] = molecular target: T1, von Hippel-Lindau disease tumor suppressor/Protein deacetylase HDAC6; assay: Protac activity at VHL/HDAC6 in human MM1S cells measured after 6 hrs by ELISA relative to control; summary of the method: as §2
Target sequence in this assay (P40337 whole entry, looked up): as the sequence (P40337 whole entry, looked up) above
Target sequence in this assay (Q9UBN7 whole entry, looked up): as the sequence (Q9UBN7 whole entry, looked up) above

[6] = molecular target: T1, von Hippel-Lindau disease tumor suppressor/Protein deacetylase HDAC6; assay: Protac activity at VHL/HDAC6 in human MM1S cells assessed as HDAC6 degradation at 10 nM measured after 4 hrs by Western blot analysis
Summary of the method: (§3)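 Dose-response in MM1S cells treated with degrader from 1 nM to 30 μM for 4 h. Lysates were immunoblotted for HDAC6 and acetylated tubulin.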
Target sequence in this assay (P40337 whole entry, looked up): as the sequence (P40337 whole entry, looked up) above
Target sequence in this assay (Q9UBN7 whole entry, looked up): as the sequence (Q9UBN7 whole entry, looked up) above

[7] = molecular target: T1, von Hippel-Lindau disease tumor suppressor/Protein deacetylase HDAC6; assay: Protac activity at VHL/HDAC6 in human MM1S cells assessed as HDAC6 degradation at 100 nM measured after 4 hrs by Western blot analysis; summary of the method: as §3
Target sequence in this assay (P40337 whole entry, looked up): as the sequence (P40337 whole entry, looked up) above
Target sequence in this assay (Q9UBN7 whole entry, looked up): as the sequence (Q9UBN7 whole entry, looked up) above

[8] = molecular target: T1, von Hippel-Lindau disease tumor suppressor/Protein deacetylase HDAC6; assay: Protac activity at VHL/HDAC6 in human MM1S cells assessed as compound-VHL complex formation at 3 uM after 6 hrs
[9] = molecular target: T1, von Hippel-Lindau disease tumor suppressor/Protein deacetylase HDAC6; assay: Protac activity at VHL/HDAC6 in human MM1S cells assessed as compound-HDAC6 complex formation at 3 uM after 6 hrs
[10] = molecular target: T1, von Hippel-Lindau disease tumor suppressor/Protein deacetylase HDAC6; assay: Protac activity at VHL/HDAC6 in human MM1S cells assessed as induction of tubulin acetylation after 4 hrs by Western blot analysis; summary of the method: as §3
[11] = molecular target: T1, von Hippel-Lindau disease tumor suppressor/Protein deacetylase HDAC6; assay: Protac activity at VHL/HDAC6 in human MM1S cells assessed as induction of tubulin acetylation at 1 uM after 4 hrs by Western blot analysis; summary of the method: as §3
[12] = molecular target: T1, von Hippel-Lindau disease tumor suppressor/Protein deacetylase HDAC6; assay: Protac activity at VHL/HDAC6 in human MM1S cells assessed as increase in tubulin acetylation at 300 nM after 4 hrs by Western blot analysis; summary of the method: as §3
[13] = molecular target: von Hippel-Lindau disease tumor suppressor/Histone deacetylase 1 (Homo sapiens) (UniProt Q13547+P40337); assay: Protac activity at VHL/HDAC1 in human MM1S cells assessed as HDAC1 degradation at 100 nM after 4 hrs by Western blot analysis
[14] = molecular target: von Hippel-Lindau disease tumor suppressor/Histone deacetylase 2 (Homo sapiens) (UniProt Q92769+P40337); assay: Protac activity at VHL/HDAC2 in human MM1S cells assessed as HDAC2 degradation at 100 nM after 4 hrs by Western blot analysis
[15] = molecular target: von Hippel-Lindau disease tumor suppressor/Histone deacetylase 3 (Homo sapiens) (UniProt O15379+P40337); assay: Protac activity at VHL/HDAC3 in human MM1S cells assessed as HDAC3 degradation at 100 nM after 4 hrs by Western blot analysis
[16] = molecular target: von Hippel-Lindau disease tumor suppressor/Histone deacetylase 4 (Homo sapiens) (UniProt P56524+P40337); assay: Protac activity at VHL/HDAC4 in human MM1S cells assessed as HDAC4 degradation at 100 nM after 4 hrs by Western blot analysis
[17] = molecular target: von Hippel-Lindau disease tumor suppressor/Histone deacetylase 5 (Homo sapiens) (UniProt Q9UQL6+P40337); assay: Protac activity at VHL/HDAC5 in human MM1S cells assessed as HDAC5 degradation at 100 nM after 4 hrs by Western blot analysis
[18] = molecular target: von Hippel-Lindau disease tumor suppressor/Histone deacetylase 7 (Homo sapiens) (UniProt Q8WUI4+P40337); assay: Protac activity at VHL/HDAC7 in human MM1S cells assessed as HDAC7 degradation at 100 nM after 4 hrs by Western blot analysis
[19] = molecular target: von Hippel-Lindau disease tumor suppressor/DNA-binding protein Ikaros (Homo sapiens) (UniProt P40337+Q13422); assay: Protac activity at VHL/IKZF1 in human MM1S cells assessed as IKZF1 degradation at 100 nM after 4 hrs by Western blot analysis
[20] = molecular target: von Hippel-Lindau disease tumor suppressor/Zinc finger protein Aiolos (Homo sapiens) (UniProt P40337+Q9UKT9); assay: Protac activity at VHL/IKZF3 in human MM1S cells assessed as IKZF3 degradation at 100 nM after 4 hrs by Western blot analysis
[21] = molecular target: T1, von Hippel-Lindau disease tumor suppressor/Protein deacetylase HDAC6; assay: Protac activity at VHL/HDAC6 in human MM1S cells assessed as tubulin acetylation at 100 nM to 1 microM after 6 hrs by Western blot analysis
[22] = molecular target: T1, von Hippel-Lindau disease tumor suppressor/Protein deacetylase HDAC6; assay: Protac activity at VHL/HDAC6 in human MM1S cells assessed as reduction in protein level at 100 nM after 30 mins by Western blot analysis
[23] = molecular target: T1, von Hippel-Lindau disease tumor suppressor/Protein deacetylase HDAC6; assay: Protac activity at VHL/HDAC6 in human MM1S cells assessed as reduction in protein level at 100 nM after 4 hrs by Western blot analysis
[24] = molecular target: T1, von Hippel-Lindau disease tumor suppressor/Protein deacetylase HDAC6; assay: Protac activity at VHL/HDAC6 in human MM1S cells assessed as HDAC6 degradation at 100 nM pretreated for 1 hr in presence of proteasome inhibitor MG132 by Western blot analysis
Summary of the method: (§4)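 MM1S cells were pretreated for 1 h with a pathway inhibitor or competing ligand, then given degrader at 100 nM. HDAC6 was read by Western blot. Pretreatment levels: MG132 1 μM, bortezomib 1 μM, MLN4924 5 μM, Next-A 5 μM; VHL-1 was titrated.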

[25] = molecular target: T1, von Hippel-Lindau disease tumor suppressor/Protein deacetylase HDAC6; assay: Protac activity at VHL/HDAC6 in human MM1S cells assessed as HDAC6 degradation at 100 nM pretreated for 1 hr in presence of proteasome inhibitor Bortezomib by Western blot analysis; summary of the method: as §4
[26] = molecular target: T1, von Hippel-Lindau disease tumor suppressor/Protein deacetylase HDAC6; assay: Protac activity at VHL/HDAC6 in human MM1S cells assessed as HDAC6 degradation at 100 nM pretreated for 1 hr in presence of HDAC6 inhibitor Next-A by Western blot analysis; summary of the method: as §4
[27] = molecular target: T1, von Hippel-Lindau disease tumor suppressor/Protein deacetylase HDAC6; assay: Protac activity at VHL/HDAC6 in human MM1S cells assessed as HDAC6 degradation at 100 nM pretreated for 1 hr in presence of 5 uM VHL-1 by Western blot analysis; summary of the method: as §4
[28] = molecular target: T1, von Hippel-Lindau disease tumor suppressor/Protein deacetylase HDAC6; assay: Protac activity at VHL/HDAC6 in human HEK293T cells assessed as induction of HDAC degradation by Western blot analysis; conditions: HEK-293T
[29] = molecular target: T1, von Hippel-Lindau disease tumor suppressor/Protein deacetylase HDAC6; assay: Protac activity at VHL/HDAC6 in human A549 cells assessed as induction of HDAC degradation by Western blot analysis
[30] = molecular target: T1, von Hippel-Lindau disease tumor suppressor/Protein deacetylase HDAC6; assay: Protac activity at VHL/HDAC6 in human MCF7 cells assessed as induction of HDAC degradation by Western blot analysis
[31] = molecular target: T1, von Hippel-Lindau disease tumor suppressor/Protein deacetylase HDAC6; assay: Protac activity at VHL/HDAC6 in human U87MG cells assessed as induction of HDAC degradation by Western blot analysis; conditions: U-87MG ATCC
[32] = molecular target: T2, von Hippel-Lindau disease tumor suppressor/Protein deacetylase HDAC6 (Mus musculus) (UniProt Q9Z2V5+P40338); assay: Protac activity at VHL/HDAC6 in mouse 4935 cells assessed as HDAC6 degradation at 10 nM to 10 uM after 6 hrs by Western blot analysis
T2 sequence (P40338 whole entry, looked up): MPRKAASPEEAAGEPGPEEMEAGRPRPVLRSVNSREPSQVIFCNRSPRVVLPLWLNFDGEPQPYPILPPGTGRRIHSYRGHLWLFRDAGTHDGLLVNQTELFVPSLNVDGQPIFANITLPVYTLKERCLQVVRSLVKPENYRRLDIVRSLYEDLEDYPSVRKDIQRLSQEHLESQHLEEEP
T2 sequence (Q9Z2V5 whole entry, looked up): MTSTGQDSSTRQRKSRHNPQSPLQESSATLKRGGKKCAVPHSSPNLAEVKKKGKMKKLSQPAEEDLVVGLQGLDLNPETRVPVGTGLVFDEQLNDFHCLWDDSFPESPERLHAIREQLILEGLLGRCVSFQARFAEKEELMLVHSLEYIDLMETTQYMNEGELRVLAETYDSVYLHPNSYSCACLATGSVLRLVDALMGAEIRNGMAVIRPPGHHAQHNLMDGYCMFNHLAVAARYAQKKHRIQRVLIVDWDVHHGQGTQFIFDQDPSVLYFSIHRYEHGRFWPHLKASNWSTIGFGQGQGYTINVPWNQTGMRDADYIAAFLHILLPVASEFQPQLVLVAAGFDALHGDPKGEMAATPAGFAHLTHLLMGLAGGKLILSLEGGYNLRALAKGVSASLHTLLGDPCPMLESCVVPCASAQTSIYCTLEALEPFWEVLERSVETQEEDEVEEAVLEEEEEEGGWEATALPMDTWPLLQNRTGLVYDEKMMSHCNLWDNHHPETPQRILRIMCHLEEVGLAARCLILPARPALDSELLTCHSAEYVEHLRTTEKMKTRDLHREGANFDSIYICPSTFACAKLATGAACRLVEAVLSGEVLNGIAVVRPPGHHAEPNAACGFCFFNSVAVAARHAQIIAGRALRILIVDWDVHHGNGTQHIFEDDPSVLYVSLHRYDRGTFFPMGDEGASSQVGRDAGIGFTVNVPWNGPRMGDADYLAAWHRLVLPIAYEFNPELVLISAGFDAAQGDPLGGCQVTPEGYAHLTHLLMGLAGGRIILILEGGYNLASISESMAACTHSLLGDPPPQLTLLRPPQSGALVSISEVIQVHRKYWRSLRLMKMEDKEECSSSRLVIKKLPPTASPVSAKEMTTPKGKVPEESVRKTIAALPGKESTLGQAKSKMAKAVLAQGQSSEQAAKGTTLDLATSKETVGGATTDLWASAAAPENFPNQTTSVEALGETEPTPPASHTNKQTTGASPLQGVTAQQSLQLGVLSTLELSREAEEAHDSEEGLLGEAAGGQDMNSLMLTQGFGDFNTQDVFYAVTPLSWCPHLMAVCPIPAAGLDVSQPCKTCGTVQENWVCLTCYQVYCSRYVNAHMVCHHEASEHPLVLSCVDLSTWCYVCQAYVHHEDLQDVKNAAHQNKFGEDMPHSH
Summary of the method: (§5)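 Mouse 4935 cells were treated with degraders for 6 h, then analysed by Western blot for HDAC6 and acetylated tubulin.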

[33] = molecular target: T2, von Hippel-Lindau disease tumor suppressor/Protein deacetylase HDAC6 (Mus musculus); assay: Protac activity at VHL/HDAC6 in mouse 4935 cells assessed as tubulin acetylation at 10 nM to 10 uM after 6 hrs by Western blot analysis; summary of the method: as §5
[34] = molecular target: T3, von Hippel-Lindau disease tumor suppressor/Protein deacetylase HDAC6 (Mus musculus, UniProt Q9Z2V5+P40338); assay: Protac activity at VHL/HDAC6 in mouse 4935 cells assessed as HDAC6 degradation after 6 hrs by ELISA
T3 sequence (Q9Z2V5 whole entry): as the sequence (Q9Z2V5 whole entry, looked up) above
T3 sequence (P40338 whole entry): as the sequence (P40338 whole entry, looked up) above

[35] = molecular target: T3, von Hippel-Lindau disease tumor suppressor/Protein deacetylase HDAC6; assay: Protac activity at VHL/HDAC6 in mouse 4935 cells assessed as HDAC6 degradation after 6 hrs by Western blot analysis; summary of the method: as §5
[36] = molecular target: T2, von Hippel-Lindau disease tumor suppressor/Protein deacetylase HDAC6 (Mus musculus); assay: Protac activity at VHL/HDAC6 in mouse 4935 cells assessed as HDAC6 degradation after 6 hrs by ELISA relative to control

CCCCN(Cc1ccc(C(=O)NO)cc1)C(=O)Nc1ccc(OCCCCCCCCCCCn2cc(CCCCC(=O)N[C@H](C(=O)N3C[C@H](O)C[C@H]3C(=O)NCc3ccc(-c4scnc4C)cc3)C(C)(C)C)nn2)cc1
Activity [1]: Active | Activity [2]: Active | Activity [3]: Active | DC50 [4]: 7.1 nM | Emax [5]: 90% | Activity [6]: Active | Activity [7]: Active | Activity [8]: Active | Activity [9]: Active | Activity [10]: Dose-dependent effect | Activity [11]: Active | Activity [12]: Active | Activity [13]: inactive | Activity [14]: inactive | Activity [15]: inactive | Activity [16]: inactive | Activity [17]: inactive | Activity [18]: inactive | Activity [19]: inactive | Activity [20]: inactive | Activity [21]: Active | Activity [22]: Active | Activity [23]: Active | Activity [24]: inactive | Activity [25]: inactive | Activity [26]: inactive | Activity [27]: inactive | Activity [28]: Dose-dependent effect | Activity [29]: Dose-dependent effect | Activity [30]: Dose-dependent effect | Activity [31]: Dose-dependent effect | Activity [32]: Active | Activity [33]: Active | DC50 [34]: 4.3 nM | DC50 [35]: 12 nM | Emax [36]: 57%
